Screens: PubChem BioAssay, several laboratories
SENP7 block: SENP7 protease inhibition; Q9BQF6; recombinant SENP7, Z-RLRGG-aminoluciferin luminescence, 40 min; actives 1.5% (n = 330,000); inhibition, % at 5 µM;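 active = inhibition above about 50% at the single test dose, limit read from the data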
Target sequence (Q9BQF6 706-1050 limits assumed): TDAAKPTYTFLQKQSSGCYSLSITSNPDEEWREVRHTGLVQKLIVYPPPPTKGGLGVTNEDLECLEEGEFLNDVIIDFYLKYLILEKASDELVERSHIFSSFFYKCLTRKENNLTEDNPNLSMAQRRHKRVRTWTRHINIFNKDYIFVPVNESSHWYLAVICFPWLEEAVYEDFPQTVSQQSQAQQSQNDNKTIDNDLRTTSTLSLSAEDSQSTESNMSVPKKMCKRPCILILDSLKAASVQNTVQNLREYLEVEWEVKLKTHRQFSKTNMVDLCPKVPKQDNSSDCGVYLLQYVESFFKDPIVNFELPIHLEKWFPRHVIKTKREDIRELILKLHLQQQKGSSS
SENP8 block-1: blocks the human protease SENP8; Q96LD8; purified SENP8, Z-RLRGG-aminoluciferin cleavage, luminescence; inhibition, % at 10 µM; actives 1.2% (n = 330,000); AID 2540; in the data active = inhibition above about 50%
SENP8 block-2: SENP8 (human) protease inhibition. Q96LD8. recombinant SENP8, Nedd8 substrate fluorescence. inhibition, % at 20 µM. actives 0.64% (n = 360,000). AID 602440; in the data active = inhibition mostly above about 40%, no sharp cut-off; inactive = mostly below about 27%
SENP6 inh: SENP6 protease inhibition. AID 2599. Q9GZR1. actives 1.8% (n = 330,000). inhibition, % at 10 µM. Recombinant SENP6 catalytic domain, aminoluciferin luminescence;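 active = inhibition above about 50% at the single tested dose, limit read from the data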
Platelet DG rel: modulates dense granule release in human platelets; human platelet-rich plasma, SFLLRN dense granule ATP release, luminescence; inhibition, %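 (compounds screened at 7.5 µM in platelet-rich plasma)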; actives 0.22% (n = 300,000);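 active = mean replicate score, as percent of positive control, at or above 50; inconclusive = mean below 50 but at least one replicate at or above 50; inactive = mean and every replicate below 50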
SENP1 inh: inhibitors of human SENP1 SUMO protease catalytic domain; Q9P0U3; recombinant SENP1 catalytic domain, CyPet-SUMO1-YPet FRET cleavage; inhibition, % at 10 µM; actives 0.21% (n = 360,000); AID 624204;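 active = inhibition at least 30% at 10 µM, raw YFP signal under a set limit, fluorescence ratio 0.5 to 1.5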
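Test system: hSENP1 catalytic domain, recombinant; Amount: 20 pM final SENP1 enzyme; Medium: Tris pH 8 buffer plus EDTA, NaCl, BME, BSA, NP40, catalase; Schedule: 50 min enzyme reaction, room temperature, light-protected; Technique: FRET fluorescence in CFP and YFP emission channels; Controls: no-enzyme wells low, DMSO-plus-enzyme wells high control.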
SENP8 conf: human SENP8 inhibition, confirmed | shares compounds with SENP7 block | Recombinant SENP8, Z-RLRGG-aminoluciferin luminescence, 60 min | inhibition, % at 12.5 µM | actives 40% (n = 6,200) | AID 488912;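 active = mean inhibition across replicates above about 50%, limit read from the data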
SENP6 conf: human SENP6 inhibition, confirmed; shares compounds with SENP7 block; recombinant SENP6, Z-RLRGG-aminoluciferin luminescence; inhibition, % at 12.5 µM; actives 58% (n = 6,200); AID 488915
SENP7 conf: human SENP7 inhibition, confirmed; actives 69% (n = 6,200); shares compounds with SENP7 block; recombinant SENP7, Z-RLRGG-aminoluciferin luminescence, 40 min; AID 488917; inhibition, % at 12.5 µM
Casp3 select: selectivity test for SENP inhibitors: human caspase-3 inhibition; shares compounds with SENP7 block; purified caspase-3, Z-DEVD-aminoluciferin luminescence, 60 min; inhibition, % at 12.5 µM; actives 60% (n = 6,200);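 active = mean inhibition above about 50%, limit read from the data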
Target sequence (P42574 28-227 limits assumed): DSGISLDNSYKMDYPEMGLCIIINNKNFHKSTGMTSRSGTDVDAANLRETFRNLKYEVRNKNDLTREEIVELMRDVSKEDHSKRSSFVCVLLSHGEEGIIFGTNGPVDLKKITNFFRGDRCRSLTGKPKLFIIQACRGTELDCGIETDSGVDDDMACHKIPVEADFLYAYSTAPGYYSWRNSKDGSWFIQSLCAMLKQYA
SENP luc ctr: luminescence interference (SENP counter-screen); shares compounds with SENP7 block; Pre-incubated SENP8/Z-RLRGG-aminoluciferin, luciferase luminescence interference; inhibition, % at 12.5 µM; actives 39% (n = 6,200); AID 488919;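 active = mean inhibition above about 50% when retested at one dose, limit read from the data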
Hits are given with their value; - = inactive; ? = inconclusive; . = no result shown. This is a sample that favours compounds with a hit; in the whole collection about 2.6% have one here.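 Rule for the calls, unless noted: active = mean inhibition above about 50% in the one-dose retest (limit read from the data); inactive = the rest.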

SMILES	SENP7 block	SENP8 block-1	SENP8 block-2	SENP6 inh	Platelet DG rel	SENP1 inh	SENP8 conf	SENP6 conf	SENP7 conf	Casp3 select	SENP luc ctr
O=C(O/N=C/C1=C(Cl)c2ccccc2CC1)c1ccc(F)cc1	64	-	-	-	-	-	-	-	-	-	-
O=C1/C(=C\c2cccnc2)Sc2ccccc21	-	-	-	-	-	-	.	.	.	.	.
O=C(NNC(=O)c1cc2ccccc2cc1O)c1cccs1	87	95	-	93	-	-	97	98	102	97	91
c1ccc(C2=Nn3c(nnc3-c3ccco3)SC2)cc1	-	-	-	-	-	-	.	.	.	.	.
COc1ccc(O)c(C2(O)C(=O)c3ccccc3C2=O)c1	-	-	-	-	-	-	.	.	.	.	.
Oc1ccccc1/C=N/Nc1nc2ccccc2o1	79	69	-	83	-	-	-	62	92	66	-
O=C1NC(Cc2ccccc2)c2nc3ccc(F)cc3c(=O)n2-c2ncccc21 (stereo not drawn)	.	.	-	.	.	-	.	.	.	.	.
CCC(C)(O)c1cnc(CC(C)C)c(=O)n1O (stereo not drawn)	.	.	-	.	.	-	.	.	.	.	.
c1ccc2c(c1)COc1c3cc4c(cc3nn1-2)OCO4	.	.	-	.	.	-	.	.	.	.	.
CC(C)Sc1nc(-c2cccs2)nc2cc(Cl)ccc12	.	.	-	.	.	-	.	.	.	.	.
O=C(O)c1ccc(N=c2oc3cc(O)ccc3cc2C(=O)NCc2ccccc2)cc1	-	-	-	-	-	-	.	.	.	.	.
COc1ccc(-c2cc(=O)c3ccccc3s2)cc1	-	84.3	-	92.8	-	-	59.8	90.6	99.1	82.2	59.0
S=C(Nc1ccccc1)c1ccccn1	59	54	-	64	-	-	-	-	83	59	-
CCOc1ccc2nc(N3C(=O)CNC3=S)sc2c1	-	-	-	-	-	-	.	.	.	.	.
CN1CCN(c2ccc(CNC[C@H]3O[C@@H](n4cnc5c(=O)[nH]c(N)nc54)[C@H](O)[C@@H]3O)c(F)c2)CC1	.	.	-	.	.	-	.	.	.	.	.
Clc1ccc(Br)cc1-c1nc(-c2ccncc2)no1	-	-	-	-	-	-	.	.	.	.	.
Cn1[nH]c(C(F)(F)F)c(C=Nc2ccc(Cl)cc2)c1=O	-	-	-	-	-	-	.	.	.	.	.
O=C(O)c1ccc2c3n(nc2c1)-c1ccc(Cl)cc1CO3	94	94	.	98	-	.	98	99	103	98	96
Cc1ccc(NC2=C(N3CCOCC3)C(=O)c3ccccc3C2=O)cc1	-	68	71	80	-	-	72	83	72	88	-
Cc1cccc(C)c1NC(=O)C(c1ccccc1)n1c(-c2ccccc2)nc2ccccc21 (stereo not drawn)	.	.	-	.	.	-	.	.	.	.	.
O=[N+]([O-])c1ccc(Oc2ccc(S(=O)(=O)Nc3ccccc3)cc2)cc1	-	-	-	-	-	-	.	.	.	.	.
COc1ccc(C(c2nnnn2CCc2ccccc2)N2CCN(C3CCCC3)CC2)cc1 (stereo not drawn)	-	-	-	-	-	-	.	.	.	.	.
Cc1ccccc1NS(=O)(=O)c1cccc(C(=O)Nc2cccc(C(=O)O)c2)c1	-	-	-	65.5	-	-	51.8	-	72.5	-	-
O=C(/C=C/c1cccs1)N1CCN(c2ccccc2F)CC1	-	-	-	-	-	-	.	.	.	.	.
Cc1ccc(/C=C/c2nc3ccccc3c(=O)[nH]2)cc1	98	86	-	90	-	-	-	55	-	-	-
SMILES	SENP7 block	SENP8 block-1	SENP8 block-2	SENP6 inh	Platelet DG rel	SENP1 inh	SENP8 conf	SENP6 conf	SENP7 conf	Casp3 select	SENP luc ctr
Cn1c(-c2ccccc2)cc2onc(-c3ccccc3)c2c1=O	94.9	95.1	-	95.4	.	-	-	-	55.3	-	-
CCCNC(=O)c1n[nH]c2c1CC(C(C)(C)CC)CC2 (stereo not drawn)	-	-	-	-	.	-	.	.	.	.	.
Brc1cccc(-c2nc(-c3ccncc3)no2)c1	72	-	-	70	-	-	-	54	64	59	-
COc1cccc(-c2noc(-c3cccs3)n2)c1	93.6	87.7	-	92.3	-	-	-	94.7	101.5	87.7	85.4
c1ccc(-c2ccc(C3CCCN3)cc2)cc1 (stereo not drawn)	-	-	-	-	-	-	.	.	.	.	.
O=C(OCc1cc(=O)n2ccsc2n1)c1ccc(O)cc1O	-	-	-	64	.	-	55	-	79	76	61
O=C(Nc1ccc2[nH]c(=O)[nH]c2c1)Nc1ccc(F)cc1F	-	-	-	-	-	-	.	.	.	.	.
COc1cccc(-c2noc(-c3cccnc3)n2)c1	79.0	58.4	-	81.1	-	-	-	67.7	90.9	84.3	52.2
COc1ccccc1N1CCN(C(=O)C2CCN(S(=O)(=O)c3ccccc3)CC2)CC1	-	-	-	-	-	-	.	.	.	.	.
O=C(NC1=NCCS1)c1cc(Cl)ccc1Cl	-	-	-	-	-	-	.	.	.	.	.
O=C(C1CCCCC1)N1C[C@@H](O)[C@H](n2cc(-c3ccc(F)cc3)nn2)C[C@@H]1c1ccccc1	.	.	-	.	.	-	.	.	.	.	.
Cc1nn(Cc2ccccc2)c(C)c1C(=O)N1CCN(CC(=O)Nc2ccc(F)cc2)CC1	53	-	-	-	.	-	-	-	-	-	-
O=C(OCC(=O)c1cccs1)c1ccccc1	85.9	71.8	-	-	-	-	85.1	85.7	97.1	91.2	86.0
O=C(c1ccc(-c2nc3ccccc3s2)s1)N1CCOCC1	96	94	.	97	-	.	91	97	101	96	69
CC(C)c1cccc(C2=CC(=O)C[C@H](c3ccc4c(c3)OCO4)C2)c1	-	-	-	-	.	-	.	.	.	.	.
Cc1ccc2nc(NC(=O)c3ccc(-c4nc5ccccc5s4)s3)sc2c1	-	-	-	-	.	-	.	.	.	.	.
C=C(C)CSc1nc2ncccc2[nH]1	-	-	-	-	-	-	.	.	.	.	.
Cc1ccc(C2CC(=O)N3CN(Cc4ccco4)CSC3=C2C#N)cc1 (stereo not drawn)	-	-	-	-	-	-	.	.	.	.	.
NC(=O)NC[C@@H]1CC[C@@H](Cc2ccc(-c3ccccc3)cc2)O1	-	.	-	.	.	-	.	.	.	.	.
Cc1cc2cc(OCc3ccccc3)ccc2n1C	-	-	-	50.4	-	-	-	-	-	-	-
COc1ccc(C)cc1NC(=O)c1cc2ccccc2o1	-	-	-	-	-	-	.	.	.	.	.
